Assays:
Rattus norvegicus [1] = test: Compound was tested for oral salidiuretic activity (control/drug treatment value) in rats expressed in Na+, mequiv/6 hr at a dose of 128 mg/kg; 0.163/0.139; assay type: functional, Urine
Rattus norvegicus [2] = test: Compound was tested for oral salidiuretic activity (control/drug treatment value) in rats expressed as urinary output. at a dose of 128 mg/kg; 8.72/8.15; assay type: functional, Urine
[3] = target: Beta-2 adrenergic receptor (Canis lupus familiaris) (UniProt P54833)
Rattus norvegicus [4] = test: Compound was tested for oral salidiuretic activity (control/drug treatment value) in rats expressed in Na+, mequiv/6 hr at a dose of 128 mg/kg; 0.186/0.179; assay type: functional, Urine
[5] = target: Beta-1 adrenergic receptor (Homo sapiens) (UniProt P08588); conditions: Canis lupus familiaris
Rattus norvegicus [6] = test: Compound was tested for oral salidiuretic activity (control/drug treatment value) in rats expressed as urinary output. at a dose of 128 mg/kg; 8.42/6.25; assay type: functional, Urine
Rattus norvegicus [7] = test: Compound was tested for oral salidiuretic activity (control/drug treatment value) in rats expressed as urinary output. at a dose of 128 mg/kg; 7.87/8.70; assay type: functional, Urine
Rattus norvegicus [8] = test: Compound was tested for oral salidiuretic activity (control/drug treatment value) in rats expressed in Na+, mequiv/6 h at a dose of 128 mg/kg; 0.177/0.304; assay type: functional, Urine
Rattus norvegicus [9] = test: Compound was tested for oral salidiuretic activity (control/drug treatment value) in rats expressed as urinary output. at a dose of 32 mg/kg; 10.33/10.08; assay type: functional, Urine
Rattus norvegicus [10] = test: Compound was tested for oral salidiuretic activity (control/drug treatment value) in rats expressed in Na+, mequiv/6 hr at a dose of 32 mg/kg; 0.140/0.417; assay type: functional, Urine
Rattus norvegicus [11] = test: Compound was tested for oral salidiuretic activity (control/drug treatment value) in rats expressed as urinary output. at a dose of 128 mg/kg; 7.33/13.83; assay type: functional, Urine
Rattus norvegicus [12] = test: Compound was tested for oral salidiuretic activity (control/drug treatment value) in rats expressed in Na+, mequiv/6 hr at a dose of 128 mg/kg; 0.201/1.197; assay type: functional, Urine
Rattus norvegicus [13] = test: Compound was tested for oral salidiuretic activity (control/drug treatment value) in rats expressed in Na+, mequiv/6 hr at a dose of 128 mg/kg;. 207/1.364; assay type: functional, Urine
Rattus norvegicus [14] = test: Compound was tested for oral salidiuretic activity (control/drug treatment value) in rats expressed as urinary output. at a dose of 32 mg/kg at 0-6 h; 9.99/13.01; assay type: functional, Urine
[15] = target: Beta-2 adrenergic receptor (Rattus norvegicus) (UniProt P10608); test: The compound was tested for beta-2 adrenergic receptor blocking activity in conscious rats after 1 hr
[16] = target: Beta-1 adrenergic receptor (Homo sapiens) (UniProt P08588); test: Compound was tested for beta-1 adrenergic receptor blocking activity in dogs; conditions: Canis lupus familiaris; target entry is the homologue from another species
Rattus norvegicus [17] = test: Compound was tested for oral salidiuretic activity (control/drug treatment value) in rats expressed as urinary output. at a dose of 64 mg/kg; 6.42/11.25; assay type: functional, Urine
Rattus norvegicus [18] = test: Compound was tested for oral salidiuretic activity (control/drug treatment value) in rats expressed as urinary output. at a dose of 16 mg/kg; 6.42/9; assay type: functional, Urine
Rattus norvegicus [19] = test: Compound was tested for oral salidiuretic activity (control/drug treatment value) in rats expressed in Na+, mequiv/6 hr at a dose of 32 mg/kg; 0.207/0.626; assay type: functional, Urine
Rattus norvegicus [20] = test: Compound was tested for oral salidiuretic activity (control/drug treatment value) in rats expressed in Na+, mequiv/6 hr at a dose of 16 mg/kg; 0.207/0.554; assay type: functional, Urine
Rattus norvegicus [21] = test: Compound was tested for oral salidiuretic activity (control/drug treatment value) in rats expressed as urinary output. at a dose of 32 mg/kg at 0-4 h; 9.02/11.67; assay type: functional, Urine
Rattus norvegicus [22] = test: Compound was tested for oral salidiuretic activity (control/drug treatment value) in rats expressed as urinary output. at a dose of 32 mg/kg at 0-2h; 7.42/9.64; assay type: functional, Urine
Rattus norvegicus [23] = test: Compound was tested for oral salidiuretic activity (control/drug treatment value) in rats expressed in Na+, mequiv/6 hr at a dose of 32 mg/kg; 0.259/0.680; assay type: functional, Urine
Rattus norvegicus [24] = test: Compound was tested for oral salidiuretic activity (control/drug treatment value) in rats expressed as urinary output. at a dose of 32 mg/kg; 6.42/9.83; assay type: functional, Urine
[25] = target: Beta-1 adrenergic receptor (Homo sapiens) (UniProt P08588); test: Compound was tested for beta-1 adrenergic receptor blocking activity in conscious rats after 5 hr; conditions: Rattus norvegicus; target entry is the homologue from another species
Rattus norvegicus [26] = test: Compound was tested for oral salidiuretic activity (control/drug treatment value) in rats expressed as urinary output. at a dose of 128 mg/kg; 6.42/15.08; assay type: functional, Urine
Rattus norvegicus [27] = test: Compound was tested for oral salidiuretic activity (control/drug treatment value) in rats expressed in Na+, mequiv/6 hr at a dose of 64 mg/kg; 0.207/0.766; assay type: functional, Urine
[28] = target: Beta-1 adrenergic receptor (Homo sapiens) (UniProt P08588); test: Compound was tested for beta-1 adrenergic receptor blocking activity in conscious rats after 1 hr; conditions: Rattus norvegicus; target entry is the homologue from another species
[29] = target: Beta-2 adrenergic receptor (Canis lupus familiaris) (UniProt P54833); test: The compound was tested for beta-2 adrenergic receptor blocking activity in dogs
Outline: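 In two dogs, drugs were injected via a cannulated saphenous vein, with increasing doses given every 30 min and each animal used once per substance. Isoproterenol-induced changes in diastolic arterial pressure after each dose were compared with isoproterenol control responses to calculate percent blockade. ID50 (50% inhibition) was estimated from the dose-response curve.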

Rattus norvegicus [30] = test: Compound was tested for oral salidiuretic activity (control/drug treatment value) in rats expressed as urinary output. at a dose of 64 mg/kg; 10.33/9.33; assay type: functional, Urine
Rattus norvegicus [31] = test: Compound was tested for oral salidiuretic activity (control/drug treatment value) in rats expressed in Na+, mequiv/6 hr at a dose of 64 mg/kg; 0.140/0.355; assay type: functional, Urine
Rattus norvegicus [32] = test: Compound was tested for oral salidiuretic activity (control/drug treatment value) in rats expressed as urinary output. at a dose of 128 mg/kg; 8.17/12.83; assay type: functional, Urine
Rattus norvegicus [33] = test: Compound was tested for oral salidiuretic activity (control/drug treatment value) in rats expressed in Na+, mequiv/6 hr at a dose of 128 mg/kg; 0.198/0.885; assay type: functional, Urine
Rattus norvegicus [34] = test: Compound was tested for oral salidiuretic activity (control/drug treatment value) in rats expressed in Na+, mequiv/6 hr at a dose of 16 mg/kg; 0.205/0.350; assay type: functional, Urine
Rattus norvegicus [35] = test: Compound was tested for oral salidiuretic activity (control/drug treatment value) in rats expressed in Na+, mequiv/6 h at a dose of 128 mg/kg; 0.205/0.712; assay type: functional, Urine
Rattus norvegicus [36] = test: Compound was tested for oral salidiuretic activity (control/drug treatment value) in rats expressed in Na+, mequiv/6 hr at a dose of 32 mg/kg; 0.205/0.358; assay type: functional, Urine
Rattus norvegicus [37] = test: Compound was tested for oral salidiuretic activity (control/drug treatment value) in rats expressed as urinary output. at a dose of 128 mg/kg; 7.33/11.50; assay type: functional, Urine
Rattus norvegicus [38] = test: Compound was tested for oral salidiuretic activity (control/drug treatment value) in rats expressed as urinary output. at a dose of 64 mg/kg; 7.33/10; assay type: functional, Urine
Rattus norvegicus [39] = test: Compound was tested for oral salidiuretic activity (control/drug treatment value) in rats expressed as urinary output. at a dose of 16 mg/kg; 7.33/9.75; assay type: functional, Urine
Rattus norvegicus [40] = test: Compound was tested for oral salidiuretic activity (control/drug treatment value) in rats expressed as urinary output. at a dose of 32 mg/kg; 7.33/9.17; assay type: functional, Urine
Rattus norvegicus [41] = test: Compound was tested for oral salidiuretic activity (control/drug treatment value) in rats expressed in Na+, mequiv/6 h at a dose of 64 mg/kg; 0.205/0.514; assay type: functional, Urine

Beta-1 adrenergic receptor (Homo sapiens), sequence (P08588 whole entry, looked up): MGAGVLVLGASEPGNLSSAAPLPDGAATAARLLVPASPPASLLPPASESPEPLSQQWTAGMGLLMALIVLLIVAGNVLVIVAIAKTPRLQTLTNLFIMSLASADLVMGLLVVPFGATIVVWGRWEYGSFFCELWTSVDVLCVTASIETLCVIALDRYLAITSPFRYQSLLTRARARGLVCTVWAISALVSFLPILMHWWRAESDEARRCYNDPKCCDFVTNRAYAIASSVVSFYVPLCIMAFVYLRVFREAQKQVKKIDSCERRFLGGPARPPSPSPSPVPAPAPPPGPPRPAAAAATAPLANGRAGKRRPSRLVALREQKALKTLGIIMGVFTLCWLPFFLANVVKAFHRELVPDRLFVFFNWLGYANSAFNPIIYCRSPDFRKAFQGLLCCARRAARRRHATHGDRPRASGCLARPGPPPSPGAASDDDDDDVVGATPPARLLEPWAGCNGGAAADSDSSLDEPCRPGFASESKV
Beta-2 adrenergic receptor (Canis lupus familiaris), sequence (P54833 whole entry, looked up): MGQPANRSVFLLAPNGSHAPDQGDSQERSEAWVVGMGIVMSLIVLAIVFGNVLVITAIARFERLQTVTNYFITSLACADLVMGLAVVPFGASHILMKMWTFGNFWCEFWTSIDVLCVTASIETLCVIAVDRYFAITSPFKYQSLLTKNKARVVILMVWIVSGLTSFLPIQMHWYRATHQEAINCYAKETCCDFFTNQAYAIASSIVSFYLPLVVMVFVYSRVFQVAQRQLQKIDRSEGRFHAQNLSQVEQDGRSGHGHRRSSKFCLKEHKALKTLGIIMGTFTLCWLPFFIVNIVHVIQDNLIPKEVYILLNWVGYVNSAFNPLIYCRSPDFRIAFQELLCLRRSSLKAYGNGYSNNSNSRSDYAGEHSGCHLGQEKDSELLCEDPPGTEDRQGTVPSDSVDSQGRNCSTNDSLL
Beta-2 adrenergic receptor (Rattus norvegicus), sequence (P10608 whole entry, looked up): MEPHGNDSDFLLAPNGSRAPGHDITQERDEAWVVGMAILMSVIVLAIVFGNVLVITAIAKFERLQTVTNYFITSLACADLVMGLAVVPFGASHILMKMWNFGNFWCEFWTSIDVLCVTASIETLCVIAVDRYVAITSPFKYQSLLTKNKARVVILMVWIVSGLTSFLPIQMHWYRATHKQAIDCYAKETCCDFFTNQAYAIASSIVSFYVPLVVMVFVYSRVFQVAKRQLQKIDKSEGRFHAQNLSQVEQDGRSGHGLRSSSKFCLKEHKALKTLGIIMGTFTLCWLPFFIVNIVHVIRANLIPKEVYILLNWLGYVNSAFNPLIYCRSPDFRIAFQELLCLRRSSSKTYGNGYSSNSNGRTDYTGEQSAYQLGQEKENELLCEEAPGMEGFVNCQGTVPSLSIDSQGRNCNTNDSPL

Q: For `CCOC(=O)c1cc(NC(=O)Cc2cccs2)ccc1OCC(O)CNC(C)C` (stereo not drawn), which Activity (Rattus norvegicus [1]) is on record?
A: 0.163

Q: And the treated urinary output (Rattus norvegicus [2])?
A: 8.15 mL

Q: Which ID50 [3] does the source give for `CCOC(=O)c1cc(NC(=O)Cc2cccs2)ccc1OCC(O)CNC(C)(C)C` (stereo not drawn) here?
A: 0.6 mg/kg

Q: And the Activity (Rattus norvegicus [4])?
A: 0.186

Q: What about the ID50 [5] of the same molecule?
A: 0.004 mg/kg

Q: What about the Activity (Rattus norvegicus [6]) of the same molecule?
A: 8.42 mL

Q: What does the source list for `CC(=O)c1cc(NC(=O)c2cccs2)ccc1OCC(O)CNC(C)C` (stereo not drawn)?
A: ID50 [3]: > 1 mg/kg; Activity (Rattus norvegicus [7]): 7.87 mL; ID50 [5]: 0.45 mg/kg; Activity (Rattus norvegicus [8]): 0.177

Q: How did the Activity (Rattus norvegicus [9]) turn out when `CC(C)NCC(O)COc1ccc(NC(=O)c2cccs2)cc1Cl` (stereo not drawn) was run?
A: 10.33 mL

Q: And the ID50 [3]?
A: > 1 mg/kg

Q: What about the Activity (Rattus norvegicus [10]) of the same molecule?
A: 0.14

Q: And the ID50 [5]?
A: 0.17 mg/kg

Q: Which ID50 [3] does the source give for `CC(C)OC(=O)c1cc(NC(=O)c2cccs2)ccc1OCC(O)CNC(C)(C)C` (stereo not drawn) here?
A: > 1 mg/kg

Q: And the Activity (Rattus norvegicus [11])?
A: 7.33 mL

Q: And the ID50 [5]?
A: 0.32 mg/kg

Q: And the Activity (Rattus norvegicus [12])?
A: 0.21

Q: For `CCOC(=O)c1cc(NC(=O)c2cccs2)ccc1OCC(O)CNC(C)(C)C` (stereo not drawn) [TIENOXOLOL], which Activity (Rattus norvegicus [13]) is on record?
A: 0.207

Q: What about the Activity (Rattus norvegicus [14]) of the same molecule?
A: 9.99 mL

Q: And the ED50 [15]?
A: 0.00133 mg/kg

Q: What about the ID50 [16] of the same molecule?
A: 0.065 mg/kg

Q: What about the treated urinary output (Rattus norvegicus [17]) of the same molecule?
A: 11.2 mL

Q: And the treated urinary output (Rattus norvegicus [18])?
A: 9 mL

Q: And the Activity (Rattus norvegicus [19])?
A: 0.207

Q: What about the Activity (Rattus norvegicus [20]) of the same molecule?
A: 0.207

Q: And the Activity (Rattus norvegicus [21])?
A: 9.02 mL

Q: And the Activity (Rattus norvegicus [22])?
A: 7.42 mL

Q: And the Activity (Rattus norvegicus [23])?
A: 0.259

Q: What about the treated urinary output (Rattus norvegicus [24]) of the same molecule?
A: 9.83 mL

Q: What about the ED50 [25] of the same molecule?
A: 0.00179 mg/kg

Q: What about the Activity (Rattus norvegicus [26]) of the same molecule?
A: 6.42 mL

Q: What about the Activity (Rattus norvegicus [27]) of the same molecule?
A: 0.207

Q: What about the ED50 [28] of the same molecule?
A: 0.00176 mg/kg

Q: And the ID50 [29]?
A: > 1 mg/kg

Q: How did the Activity (Rattus norvegicus [30]) turn out when `CC(C)(C)NCC(O)COc1ccc(NC(=O)c2cccs2)cc1Cl` (stereo not drawn) was run?
A: 10.33 mL

Q: What about the ID50 [3] of the same molecule?
A: 0.4 mg/kg

Q: And the ID50 [5]?
A: 0.014 mg/kg

Q: What about the Activity (Rattus norvegicus [31]) of the same molecule?
A: 0.14

Q: What does the source list for `COC(=O)c1cc(NC(=O)c2cccs2)ccc1OCC(O)CNC(C)C` (stereo not drawn)?
A: ID50 [3]: > 1 mg/kg; Activity (Rattus norvegicus [32]): 8.17 mL; Activity (Rattus norvegicus [33]): 0.198; ID50 [5]: 0.25 mg/kg

Q: For `CCOC(=O)c1cc(NC(=O)c2cccs2)ccc1OCC(O)CNC(C)C` (stereo not drawn), which Activity (Rattus norvegicus [34]) is on record?
A: 0.205

Q: What about the ID50 [3] of the same molecule?
A: 0.45 mg/kg

Q: What about the Activity (Rattus norvegicus [35]) of the same molecule?
A: 0.205

Q: What about the Activity (Rattus norvegicus [36]) of the same molecule?
A: 0.205

Q: What about the Activity (Rattus norvegicus [37]) of the same molecule?
A: 7.33 mL

Q: And the Activity (Rattus norvegicus [38])?
A: 7.33 mL

Q: And the Activity (Rattus norvegicus [39])?
A: 7.33 mL

Q: What about the Activity (Rattus norvegicus [40]) of the same molecule?
A: 7.33 mL

Q: And the ID50 [5]?
A: 0.3 mg/kg

Q: What about the Activity (Rattus norvegicus [41]) of the same molecule?
A: 0.205
